Source: PubChem BioAssay
SIAE primary – human SIAE inhibition, primary screen | SIAE FP-Rh probe binding, fluorescence polarization | Q9HAT2 | hit rate 0.69% among 370,000 | AID 1053197 | inhibition, % at 9.66 µM;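 active = inhibition above a cutoff: mean of compounds within the control limits plus 3 SD of those, cut at about 17% in these data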
Target sequence (Q9HAT2 whole entry, looked up): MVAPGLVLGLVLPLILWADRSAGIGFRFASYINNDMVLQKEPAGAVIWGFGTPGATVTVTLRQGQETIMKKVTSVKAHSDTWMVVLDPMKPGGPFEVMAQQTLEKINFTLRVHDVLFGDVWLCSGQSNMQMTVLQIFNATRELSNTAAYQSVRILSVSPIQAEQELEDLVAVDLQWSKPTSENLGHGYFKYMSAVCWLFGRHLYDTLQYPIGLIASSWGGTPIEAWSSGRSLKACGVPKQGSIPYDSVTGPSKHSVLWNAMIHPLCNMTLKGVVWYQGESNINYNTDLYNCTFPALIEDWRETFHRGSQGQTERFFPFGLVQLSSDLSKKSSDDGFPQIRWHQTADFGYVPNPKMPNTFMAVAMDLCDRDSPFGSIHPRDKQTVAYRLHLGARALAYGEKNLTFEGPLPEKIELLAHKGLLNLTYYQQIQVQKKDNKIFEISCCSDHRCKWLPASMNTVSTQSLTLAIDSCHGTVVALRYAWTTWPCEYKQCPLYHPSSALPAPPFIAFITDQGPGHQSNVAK
HTRA1 inh – blocks human HTRA1 serine peptidase | recombinant HTRA1, FP-rhodamine activity-based probe, fluorescence polarization | inhibition, % at 5.96 µM | hit rate 0.5% among 340,000; in the data active = inhibition above about 36%
TCR-CD3 inh – human TCR-CD3 binding inhibition; TAMRA-labeled TCR probe fluorescence, biochemical; hit rate 0.37% among 360,000; AID 651800; inhibition, % at 9.4 µM; in the data active = inhibition above about 19%;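 also: recombinant mutant TCR 2C K166C tagged with TAMRA read by polarization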
PRMT1 FP inh – inhibitors of human PRMT1; Q99873; recombinant PRMT1, activity-based probe fluorescence polarization; inhibition, % at 2.79 µM; hit rate 1.3% among 370,000;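 active = inhibition above about 21% made by adding two undisclosed values, limit read from the data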
mABHD4 FP – inhibitors of mouse ABHD4 | hit rate 0.54% among 370,000 | AID 720543 | inhibition, % at 8.92 µM | purified mABHD4, FP-Rh probe fluorescence polarization | Q8VD66;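 active = inhibition exceeding the mean over every tested compound plus 3 SD, cut at about 30% in these data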
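Doses – 8.92 µM, single dose · Material – wild-type mouse ABHD4 protein · Replication – single well per compound (singlicate) · Measure – percent inhibition of probe binding, normalized to plate controls · Schedule – 45 min compound pre-incubation plus 60 min probe step, 25 °C · Detection – fluorescence polarization with parallel and perpendicular emission, 525/598 nm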
A number is an active result; i = inactive; nt = not tested or not shown; ! = repeats disagree. An excerpt weighted towards active compounds, which were near 2.7% of everything screened.

SMILES	SIAE primary	HTRA1 inh	TCR-CD3 inh	PRMT1 FP inh	mABHD4 FP
COc1ccc(-n2c(SCC(=O)Nc3ccc(Oc4ccccc4)cc3)nnc2-c2ccco2)cc1	i	nt	nt	i	i
CCOC(=O)c1ccc(NC(=O)Cn2ncc(Cl)c(Cl)c2=O)cc1	i	i	i	25	i
O=C(CSC1=Nc2ccccc2C2CC=NN12)Nc1ccc(F)c(F)c1F (centres undefined)	i	i	i	22.4	i
COc1ccc2c(c1)CC/C(=C\Nc1ccc3c(c1)OCO3)C2=O	i	i	i	29	i
CC(=O)N1CCN(C(C(=O)Nc2c(C)cccc2C)c2cccc(F)c2)CC1 (centres undefined)	i	nt	i	i	i
CC(C)C[C@H]1COc2cccc(N3CCOCC3)c2S(=O)(=O)N1	i	nt	i	i	i
CC(C)c1ccc(S(=O)(=O)/N=C2\C=C(NS(=O)(=O)c3ccccc3)C(=O)c3ccccc32)cc1	i	i	i	i	51
CCN(CC)CCOc1ccc2c(c1)C(=NO)c1cc(OCCN(CC)CC)ccc1-2	i	i	i	i	i
NC(=O)c1ccc(SCC(=O)OCC(=O)N2CCN(C(=O)c3ccco3)CC2)c([N+](=O)[O-])c1	i	i	i	22	i
O=C(COC(=O)C1CC1)NCc1ccccc1	i	i	i	i	i
COc1ccc(C(=O)N/N=C/c2cc3ccccc3[nH]c2=S)cc1	i	i	29.5	i	i
CCc1nc2sc3ccccc3c(=O)c2c(=O)n1Cc1ccco1	i	i	i	21.2	i
S=C1Nc2ccccc2CS1	i	i	i	i	i
CCOC(=O)CSc1nc2c(c(=O)[nH]c(=O)n2C)n1CCc1ccccc1	i	i	i	i	i
Cc1ccc(S(=O)(=O)Nc2cc(C(C(=O)OC(C)C)C(=O)C(F)(F)F)c(O)c3ccccc23)c(C)c1 (centres undefined)	i	i	i	25.4	i
O=S(=O)([N-]c1nc2ccccc2nc1-[n+]1ccc(-c2ccncc2)cc1)c1ccccc1	i	i	i	22	i
COc1cccc(CN(C(=O)Cc2c[nH]c3ccccc23)C(C(=O)NC2CCCCC2)c2ccc(C)o2)c1 (centres undefined)	18.0	i	i	i	i
Cc1nc2sc(C(c3ccco3)N3CCN(c4ccccc4)CC3)c(O)n2n1 (centres undefined)	i	i	i	i	i
O=C1C(Cl)=C(N2CCOCC2)C(=O)N1c1cccc(Cl)c1	i	i	i	22.1	i
O=C1N=C(c2ccccc2)S/C1=C\c1cccs1	i	i	i	21.5	i
N#CCc1c(C#N)c(N)nc(N2CCCC(CO)C2)c1C#N (centres undefined)	i	i	i	23	i
Cc1ccc(N2C(=O)CC(NCC3CCCO3)C2=O)cc1 (centres undefined)	i	i	i	45.1	i
CCn1c(CN2CCOCC2)nnc1SCC(=O)Nc1cccc(C)c1	i	i	i	i	i
COc1ccc(S(=O)(=O)N2CCOCC2)cc1NC(=O)CSc1nnnn1C1CC1	i	i	i	i	i
C[C@]12CC[C@@H]3c4cc(O)c(O)cc4CC[C@H]3[C@@H]1CC[C@@H]2O	i	i	i	33.2	i
SMILES	SIAE primary	HTRA1 inh	TCR-CD3 inh	PRMT1 FP inh	mABHD4 FP
O=C(c1ccc(OCCN2CCCCC2)cc1)c1c(-c2ccc(O)cc2)sc2cc(O)ccc12	27!	i	i	i	i
O=C1C2CC=C(Cl)CC2C(=O)N1CCc1ccccc1 (centres undefined)	i	i	i	24.1	i
On1onc2c3cc(-c4ccccc4)nc3ccc21	18	i	i	i	i
O=C(N/N=C/c1cc(Br)ccc1O)C(=O)Nc1ccccc1OC(F)(F)C(F)F	i	46	i	i	i
C/C=C/C=C\C(=O)Nc1cccc(C2=NOC3(C2)C[C@@H](C(N)=O)N(C(=O)c2cc([N+](=O)[O-])cc([N+](=O)[O-])c2)C3)c1 (some centres undefined)	i	i	i	23.2	i
CC(C)(C)NC(=O)C1N(c2cccnc2)C(=O)C2C(C(=O)Nc3ccccc3F)C3(C)C=CC21O3 (centres undefined)	i	i	i	21.7	i
C/C(=N\NC(=O)c1cccc(Cl)c1)c1cccc(NC(=O)c2ccco2)c1	i	i	i	i	i
O=C1N=C(N2CCN(c3ccccc3)CC2)S/C1=C/c1cccs1	i	i	i	i	i
O=C(CN1C(=O)S/C(=C\c2ccccc2Cl)C1=O)NCCCn1ccnc1	i	i	i	24	i
Cc1nnc(SCC(=O)N(CCC#N)c2ccc3c(c2)OCCO3)s1	i	i	i	i	i
CCOc1ccccc1-n1c(=S)sc2c(=O)n(-c3ccc(C)cc3)c(=S)[nH]c21	i	i	i	73.0	i
CCOc1ccc(C=Nn2c(-c3ccc(F)cc3)n[nH]c2=S)cc1	i	nt	nt	23.0	i
Cc1cccc(N(CC(=O)NCc2ccco2)S(=O)(=O)c2ccccc2)c1	i	i	i	i	i
Cc1c(NC(=O)c2cc(Br)ccc2Cl)cccc1-n1cnnn1	i	i	i	i	i
CC(C)c1ccc(NC(=O)C2(C)Cc3c(-c4ccccc4)ccnc3O2)cc1 (centres undefined)	i	nt	i	i	i
CN(C)c1ccc(-c2ccnc3c2CC(C)(C(=O)Nc2ccc(Cl)c(C(F)(F)F)c2)O3)cc1 (centres undefined)	i	nt	i	i	i
C[C@H](CO)N1C[C@H](C)[C@@H](CN(C)C(=O)Nc2ccccc2)Oc2c(NC(=O)C3CCCCC3)cccc2C1=O	18	i	i	i	i
COC(=O)c1cccnc1Oc1ccccc1	i	i	i	i	i
O=C(O)CCc1ccc(-c2cccs2)n1CCC(=O)O	i	i	i	i	i
Cc1ccc(/C=N/n2c(C3CCCCC3)n[nH]c2=S)cc1	i	i	i	i	i
CN1CCN(c2ccc(-c3cc(NC=O)c4ncc(-c5ccc(F)c(Cl)c5)n4c3)cc2)CC1	18.2	nt	i	i	i
O=C(CSc1ccc2c(c1)OCCO2)NCc1ccco1	i	i	i	21.8	i
CC(C)C(C(=O)NC1CCCC1)N(CC1CCCO1)C(=O)CNS(=O)(=O)c1ccccc1 (centres undefined)	i	i	i	i	i
Cc1coc2c1C(=O)C(=O)c1c-2ccc2c(C)cccc12	nt	40.0	nt	nt	nt
O=C(Cc1cccc(NC(=O)C2CCCN(C(=O)C3CCCC3)C2)c1)Nc1ccc(C(=O)N2CCCCC2)cc1 (centres undefined)	i	i	i	i	i
SMILES	SIAE primary	HTRA1 inh	TCR-CD3 inh	PRMT1 FP inh	mABHD4 FP
OC(CNC1CCCCC1)CON=C1CCSc2c(Cl)cccc21 (centres undefined)	i	i	i	i	i
C=Cc1ccc(C(=O)N2CCC(n3nnc4ncccc43)CC2)cc1	i	nt	nt	i	i
CCC(Oc1ccccc1)C(=O)NCCOC (centres undefined)	i	i	i	21.9	i
O=C(O)/C=C/C(=O)Nc1c(F)cccc1F	i	i	i	22	i
C[C@@H]1CN(c2ccc(N3CCN(C(=O)OC(C)(C)C)C[C@@H]3C)cc2C#N)C[C@H](C)O1	i	nt	i	i	i
COCCCN1C(=O)C(CC(=O)NC2CCCC2)CC(C(=O)N2CCOCC2)=C1C (centres undefined)	i	i	i	i	i
O=C(O)c1cccnc1SC1CC(=O)N(CCc2ccccc2)C1=O (centres undefined)	i	i	i	i	i
